# Results reported in ChEMBL document CHEMBL1124186, “Synthesis and evaluation of tylosin-related macrolides modified at the aldehyde function: a new series of orally effective antibiotics” (1988).
# What was measured:
# [1] = test system: Haemophilus parainfluenzae; experiment: In vitro antimicrobial activity against aerobic bacteria Haemophilus parainfluenzae 9796; type: functional
# [2] = test system: Streptococcus pyogenes; experiment: In vivo effective dose against Streptococcus pyogenes C203 when administered orally; type: functional; conditions: po
# [3] = test system: Prevotella melaninogenica; experiment: In vitro antimicrobial activity against anaerobic bacteria bacteroides melaninogenicus 1856,; type: functional
# [4] = test system: Streptococcus pyogenes; experiment: In vitro antimicrobial activity against Streptococcus pyogenes C203; type: functional
# [5] = test system: Streptococcus; experiment: In vitro antimicrobial activity against aerobic bacteria Streptococcus G Kruder; type: functional; conditions: Streptococcus; read-out: MIC
# [6] = test system: Fusobacterium; experiment: In vitro antimicrobial activity against anaerobic bacteria fusobacterium symbiosum 1470; type: functional
# [7] = test system: Bacteroides fragilis; experiment: In vitro antimicrobial activity against anaerobic bacteria bacteroides fragilis 111; type: functional
# [8] = test system: Collinsella aerofaciens; experiment: In vitro antimicrobial activity against anaerobic bacteria eubacterium aerofaciens 1235; type: functional
# [9] = test system: Bacteroides fragilis; experiment: In vitro antimicrobial activity against anaerobic bacteria bacteroides fragilis 1877; type: functional
# [10] = test system: Streptococcus; experiment: In vitro antimicrobial activity against aerobic bacteria Streptococcus D 9960; type: functional
# [11] = test system: Haemophilus influenzae; experiment: In vitro antimicrobial activity against Haemophilus influenzae.; type: functional
# [12] = test system: Haemophilus influenzae; experiment: In vitro antimicrobial activity against aerobic bacteria Haemophilus influenzae MX366,; type: functional
# [13] = test system: Enterococcus faecium; experiment: In vitro antimicrobial activity against Streptococcus faecium X66; type: functional, streptococcus fae-cium
# [14] = test system: Clostridium septicum; experiment: In vitro antimicrobial activity against anaerobic bacteria clostridium septicum 1128; type: functional
# [15] = test system: Anaerococcus prevotii; experiment: In vitro antimicrobial activity against anaerobic bacteria peptococcus prevoti 1281; type: functional
# [16] = test system: Bacteroides thetaiotaomicron; experiment: In vitro antimicrobial activity against anaerobic bacteria bacteroides thetaiotaomicron 1438; type: functional
# [17] = test system: Streptococcus pyogenes; experiment: Antimicrobial activity against Streptococcus pyogenes C203; type: functional
# [18] = test system: Streptococcus pneumoniae; experiment: In vitro antimicrobial activity against aerobic bacteria Streptococcus pneumoniae B1-438; type: functional, streptococcus pneum
# [19] = test system: Staphylococcus aureus; experiment: In vitro antimicrobial activity against Staphylococcus aureus X1; type: functional
# [20] = test system: Streptococcus; experiment: In vitro antimicrobial activity against aerobic bacteria Streptococcus B 8; type: functional
# [21] = test system: Cutibacterium acnes; experiment: In vitro antimicrobial activity against anaerobic bacteria propionibacterium acnes 79; type: functional
# [22] = test system: Eikenella corrodens; experiment: In vitro antimicrobial activity against anaerobic bacteria bacteroides corrodens 1874; type: functional
# [23] = test system: Staphylococcus aureus; experiment: In vitro antimicrobial activity against aerobic bacteria Staphylococcus aureus V140,; type: functional
# [24] = In vitro antimicrobial activity against anaerobic bacteria peptostreptococcus intermedius 1264; type: functional
# [25] = test system: Clostridioides difficile; experiment: In vitro antimicrobial activity against anaerobic bacteria Clostridium difficile 2994; type: functional
# [26] = test system: Staphylococcus aureus; experiment: In vitro antimicrobial activity against aerobic bacteria Staphylococcus aureus 513E; type: functional
# [27] = test system: Staphylococcus aureus; experiment: In vitro antimicrobial activity against aerobic bacteria Staphylococcus aureus X400; type: functional
# [28] = test system: Streptococcus pneumoniae; experiment: In vitro antimicrobial activity against Streptococcus pneumoniae; type: functional
# [29] = test system: Prevotella melaninogenica; experiment: In vitro antimicrobial activity against anaerobic bacteria bacteroides melaninogenicus 2736; type: functional
# [30] = test system: Streptococcus pyogenes; experiment: In vivo effective dose against Streptococcus pyogenes C203 when administered sc; type: functional
# [31] = test system: Streptococcus; experiment: In vitro antimicrobial activity against aerobic bacteria Streptococcus B 5; type: functional
# [32] = test system: Streptococcus; experiment: In vitro antimicrobial activity against aerobic bacteria Streptococcus D 2041; type: functional
# [33] = test system: Staphylococcus aureus; experiment: In vitro antimicrobial activity against aerobic bacteria Staphylococcus aureus V41; type: functional
# [34] = test system: Peptostreptococcus anaerobius; experiment: In vitro antimicrobial activity against anaerobic bacteria eubacterium peptostreptococcus anaerobius 1428,; type: functional
# [35] = test system: Staphylococcus epidermidis; experiment: In vitro antimicrobial activity against Staphylococcus epidermidis EPI1; type: functional
# [36] = test system: Peptoniphilus asaccharolyticus; experiment: In vitro antimicrobial activity against anaerobic bacteria peptococcus asaccharolyticus 1302; type: functional
# [37] = test system: Staphylococcus aureus; experiment: In vitro antimicrobial activity against aerobic bacteria Staphylococcus aureus V135; type: functional
# [38] = test system: Haemophilus influenzae; experiment: In vitro antimicrobial activity against aerobic bacteria Haemophilus influenzae 76; type: functional
# [39] = test system: Streptococcus; experiment: In vitro antimicrobial activity against aerobic bacteria Streptococcus C 24; type: functional
# [40] = test system: Fusobacterium necrophorum; experiment: In vitro antimicrobial activity against anaerobic bacteria usobacterium necrophorum 6054A; type: functional
# [41] = test system: Phocaeicola vulgatus; experiment: In vitro antimicrobial activity against anaerobic bacteria bacteroides vulgatus 1211; type: functional
# [42] = test system: Staphylococcus epidermidis; experiment: In vitro antimicrobial activity against aerobic bacteria Streptococcus epi 222; type: functional
# [43] = test system: Streptococcus; experiment: In vitro antimicrobial activity against aerobic bacteria Streptococcus D 8043; type: functional
# [44] = test system: Streptococcus sanguinis; experiment: In vitro antimicrobial activity against aerobic bacteria Streptococcus sanguis MX132; type: functional
# [45] = test system: Streptococcus viridans; experiment: In vitro antimicrobial activity against aerobic bacteria Streptococcus viridans 9943; type: functional
# [46] = test system: Chlamydia trachomatis; experiment: In vitro antimicrobial activity against chlamydia trachomatis.; type: functional
# [47] = test system: Clostridium perfringens; experiment: In vitro antimicrobial activity against anaerobic bacteria clostridium perfringens 81,; type: functional
# [48] = test system: Bacteroides fragilis; experiment: In vitro antimicrobial activity against anaerobic bacteria bacteroides fragilis 1936B,; type: functional
# [49] = test system: Staphylococcus epidermidis; experiment: In vitro antimicrobial activity against aerobic bacteria Streptococcus epi 270; type: functional
# [50] = test system: Haemophilus influenzae; experiment: In vitro antimicrobial activity against aerobic bacteria Haemophilus influenzae 465; type: functional
# [51] = test system: Streptococcus pyogenes; experiment: In vivo effective dose against experimental infections in rodent caused by Streptococcus pyogenes C203 when administered orally; type: functional; conditions: po
# [52] = test system: Streptococcus pyogenes; experiment: Effective dose against Streptococcus pyogenes administered orally; type: functional; conditions: po
# How it was run: (§1)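 Mouse protection test: infected mice were dosed twice, at 1 and 5 h postinfection, either subcutaneously or orally. […] The result is expressed as ED50 in mg/kg × 2.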
# [53] = test system: Collinsella aerofaciens; experiment: In vitro antimicrobial activity against anaerobic bacteria aerofaciens 1235; type: functional
# [54] = test system: Streptococcus pyogenes; experiment: In vivo effective dose against experimental infections in rodent caused by Streptococcus pyogenes C203 when administered sc; type: functional
# [55] = test system: Streptococcus pyogenes; experiment: Effective dose against Streptococcus pyogenes C203 when administered sc; type: functional; how it was run: as §1
structure (smiles),measurement,setting,value
CC[C@H]1OC(=O)C[C@@H](O)[C@H](C)[C@@H](O[C@@H]2O[C@H](C)[C@@H](O[C@H]3C[C@@](C)(O)[C@@H](O)[C@H](C)O3)[C@H](N(C)C)[C@H]2O)[C@@H](CC=O)C[C@@H](C)C(=O)/C=C/C(C)=C/[C@@H]1CO,MIC,[1],8 µg/mL
same,ED50,[2],82 mg/kg
same,MIC,[3],0.5 µg/mL
same,MIC,[4],0.25 µg/mL
same,MIC,[5],0.25 µg/mL
same,MIC,[6],0.5 µg/mL
same,MIC,[7],2 µg/mL
same,MIC,[8],0.12 µg/mL
same,MIC,[9],4 µg/mL
same,MIC,[10],1 µg/mL
same,MIC,[11],4 µg/mL
same,MIC,[12],2 µg/mL
same,MIC,[13],1 µg/mL
same,MIC,[14],0.5 µg/mL
same,MIC,[15],8 µg/mL
same,MIC,[16],2 µg/mL
same,MIC,[17],0.25 µg/mL
same,MIC,[18],128 µg/mL
same,MIC,[19],1 µg/mL
same,MIC,[20],0.25 µg/mL
same,MIC,[21],0.25 µg/mL
same,MIC,[22],2 µg/mL
same,MIC,[23],2 µg/mL
same,MIC,[24],0.25 µg/mL
same,MIC,[25],1 µg/mL
same,MIC,[26],1 µg/mL
same,MIC,[27],2 µg/mL
same,MIC,[28],0.5 µg/mL
same,MIC,[29],2 µg/mL
same,ED50,[30],1.9 mg/kg
same,MIC,[31],0.5 µg/mL
same,MIC,[32],0.5 µg/mL
same,MIC,[33],1 µg/mL
same,MIC,[34],4 µg/mL
same,MIC,[35],1 µg/mL
same,MIC,[36],< 0.03 µg/mL
same,MIC,[37],2 µg/mL
same,MIC,[38],4 µg/mL
same,MIC,[39],0.25 µg/mL
same,MIC,[40],0.12 µg/mL
same,MIC,[41],2 µg/mL
same,MIC,[42],0.25 µg/mL
same,MIC,[43],0.5 µg/mL
same,MIC,[44],0.25 µg/mL
same,MIC,[45],> 128 µg/mL
same,MIC,[46],1 µg/mL
same,MIC,[47],0.5 µg/mL
same,MIC,[48],2 µg/mL
same,MIC,[49],> 128 µg/mL
same,MIC,[50],8 µg/mL
CC[C@H]1OC(=O)C[C@@H](O)[C@H](C)[C@@H](O[C@@H]2O[C@H](C)[C@@H](O[C@H]3C[C@@](C)(O)[C@@H](O)[C@H](C)O3)[C@H](N(C)C)[C@H]2O)[C@@H](CC=O)C[C@@H](C)C(=O)/C=C/C(C)=C/[C@@H]1CO[C@@H]1O[C@H](C)[C@@H](O)[C@@H](OC)[C@H]1OC [TYLOSIN],MIC,[1],16 µg/mL
same,MIC,[3],0.25 µg/mL
same,MIC,[4],0.25 µg/mL
same,MIC,[5],0.25 µg/mL
same,MIC,[6],< 0.03 µg/mL
same,MIC,[7],0.5 µg/mL
same,MIC,[9],1 µg/mL
same,MIC,[10],1 µg/mL
same,MIC,[11],16 µg/mL
same,MIC,[12],16 µg/mL
same,MIC,[13],2 µg/mL
same,MIC,[14],0.5 µg/mL
same,MIC,[15],8 µg/mL
same,MIC,[16],1 µg/mL
same,ED50,[51],42 mg/kg
same,MIC,[17],0.25 µg/mL
same,MIC,[18],> 128 µg/mL
same,MIC,[19],0.5 µg/mL
same,MIC,[20],1 µg/mL
same,MIC,[21],0.5 µg/mL
same,ED50,[52],0.5 mg/kg
same,MIC,[22],1 µg/mL
same,MIC,[23],1 µg/mL
same,MIC,[24],0.5 µg/mL
same,MIC,[25],1 µg/mL
same,MIC,[26],1 µg/mL
same,MIC,[27],1 µg/mL
same,MIC,[28],0.25 µg/mL
same,MIC,[29],< 0.03 µg/mL
same,MIC,[31],1 µg/mL
same,MIC,[32],1 µg/mL
same,MIC,[33],1 µg/mL
same,MIC,[34],8 µg/mL
same,MIC,[35],1 µg/mL
same,MIC,[36],0.06 µg/mL
same,MIC,[37],1 µg/mL
same,MIC,[38],16 µg/mL
same,MIC,[39],0.25 µg/mL
same,MIC,[40],0.5 µg/mL
same,MIC,[41],1 µg/mL
same,MIC,[42],0.25 µg/mL
same,MIC,[43],1 µg/mL
same,MIC,[53],0.12 µg/mL
same,MIC,[44],0.5 µg/mL
same,ED50,[54],1.3 mg/kg
same,MIC,[45],> 128 µg/mL
same,ED50,[55],0.5 mg/kg
same,MIC,[46],0.25 µg/mL
same,MIC,[47],0.25 µg/mL
same,MIC,[48],1 µg/mL
same,MIC,[49],> 128 µg/mL
same,MIC,[50],32 µg/mL
